From ChEMBL document CHEMBL4706499, “PTG-0861: A novel HDAC6-selective inhibitor as a therapeutic strategy in acute myeloid leukaemia” (Eur J Med Chem, 2020) come the findings set out here.

Data set [1] concerns MV4-11. The experiment in a line: Induction of apoptosis in human MV4-11 cells assessed as viable cells at 4 microM measured after 18 hrs by Annexin V/Propidium iodide stain based Flow cytometry assay (reference value: 53.27%). It counts as functional. As to conditions: read-out: Activity.
Data set [2] has as its system MV4-11. Nature of the data set: Induction of apoptosis in human MV4-11 cells assessed as early apoptotic cells at 0.25 microM measured after 18 hrs by Annexin V/Propidium iodide stain based Flow cytometry assay (reference value: 1.7%). The data set is classed as functional.
Data set [3] is described as follows: Apparent permeability across apical to basolateral side in human Caco2 cells measured after 2 hrs by LC-MS/MS method. The data set is classed as ADME, cell-based. As to conditions: Caco-2. The method in brief:
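Bidirectional Caco-2 permeability was measured as Papp in the apical-to-basolateral and basolateral-to-apical directions. The efflux ratio was calculated from the two directional Papp values.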

The subject of data set [4] is MV4-11. Nature of the data set: Induction of apoptosis in human MV4-11 cells assessed as late apoptotic cells at 0.25 microM measured after 18 hrs by Annexin V/Propidium iodide stain based Flow cytometry assay (reference value: 4.91%). The data set is classed as functional.
The target of data set [5] is T1, Protein deacetylase HDAC6 (Homo sapiens) (UniProt Q9UBN7).
T1 sequence (whole entry): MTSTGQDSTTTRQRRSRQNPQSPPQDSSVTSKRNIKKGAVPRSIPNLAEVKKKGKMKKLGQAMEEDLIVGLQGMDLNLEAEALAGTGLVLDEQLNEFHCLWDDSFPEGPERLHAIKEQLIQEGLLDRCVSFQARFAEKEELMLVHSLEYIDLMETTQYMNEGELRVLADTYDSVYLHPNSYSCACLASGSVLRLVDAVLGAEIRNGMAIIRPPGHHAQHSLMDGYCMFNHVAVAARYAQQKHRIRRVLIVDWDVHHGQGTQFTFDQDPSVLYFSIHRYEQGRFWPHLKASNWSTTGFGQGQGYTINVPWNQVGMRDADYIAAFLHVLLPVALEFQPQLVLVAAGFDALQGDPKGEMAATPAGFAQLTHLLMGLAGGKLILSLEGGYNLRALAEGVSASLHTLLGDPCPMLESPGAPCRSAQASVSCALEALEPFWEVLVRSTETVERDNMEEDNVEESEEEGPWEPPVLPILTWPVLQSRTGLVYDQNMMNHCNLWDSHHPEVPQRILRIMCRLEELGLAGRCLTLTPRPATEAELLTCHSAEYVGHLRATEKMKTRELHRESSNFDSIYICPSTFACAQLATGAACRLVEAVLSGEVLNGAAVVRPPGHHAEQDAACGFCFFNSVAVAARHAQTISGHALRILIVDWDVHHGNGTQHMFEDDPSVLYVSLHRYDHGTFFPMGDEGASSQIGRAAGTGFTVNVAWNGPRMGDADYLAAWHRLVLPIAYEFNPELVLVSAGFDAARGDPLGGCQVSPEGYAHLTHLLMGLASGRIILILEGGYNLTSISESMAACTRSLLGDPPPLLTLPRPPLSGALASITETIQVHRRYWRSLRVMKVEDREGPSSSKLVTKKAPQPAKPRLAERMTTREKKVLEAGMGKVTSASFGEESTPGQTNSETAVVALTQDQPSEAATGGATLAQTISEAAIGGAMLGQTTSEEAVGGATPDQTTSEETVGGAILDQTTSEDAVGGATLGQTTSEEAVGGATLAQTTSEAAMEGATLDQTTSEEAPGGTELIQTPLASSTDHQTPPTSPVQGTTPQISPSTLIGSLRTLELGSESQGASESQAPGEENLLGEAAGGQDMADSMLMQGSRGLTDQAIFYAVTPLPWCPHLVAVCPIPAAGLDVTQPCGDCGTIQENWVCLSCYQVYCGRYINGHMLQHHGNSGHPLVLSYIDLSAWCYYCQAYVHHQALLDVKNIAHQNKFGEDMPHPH
The experiment in a line: Inhibition of HDAC6 in human MV4-11 cells assessed as increase in acetylation of alpha tubulin at 0.5 uM measured after 6 hrs by Western blot assay relative to histone H4 acetylation. It counts as cell-based. The method in brief:
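MV4-11 cells were exposed to a range of concentrations for 6 h. Protein extracts were run on SDS-PAGE and immunoblotted for acetylated α-tubulin, acetylated histone H3 and acetylated histone H4, with HSC70 as the loading reference. A representative blot of three independent experiments is shown.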

The test system of data set [6] is MV4-11. The experiment in a line: Induction of apoptosis in human MV4-11 cells assessed as early apoptotic cells at 2 microM measured after 18 hrs by Annexin V/Propidium iodide stain based Flow cytometry assay (reference value: 1.7%). It counts as functional.
The next data set deals with T2, Histone deacetylase 7 (Homo sapiens, UniProt Q8WUI4).
T2 sequence (Q8WUI4 whole entry): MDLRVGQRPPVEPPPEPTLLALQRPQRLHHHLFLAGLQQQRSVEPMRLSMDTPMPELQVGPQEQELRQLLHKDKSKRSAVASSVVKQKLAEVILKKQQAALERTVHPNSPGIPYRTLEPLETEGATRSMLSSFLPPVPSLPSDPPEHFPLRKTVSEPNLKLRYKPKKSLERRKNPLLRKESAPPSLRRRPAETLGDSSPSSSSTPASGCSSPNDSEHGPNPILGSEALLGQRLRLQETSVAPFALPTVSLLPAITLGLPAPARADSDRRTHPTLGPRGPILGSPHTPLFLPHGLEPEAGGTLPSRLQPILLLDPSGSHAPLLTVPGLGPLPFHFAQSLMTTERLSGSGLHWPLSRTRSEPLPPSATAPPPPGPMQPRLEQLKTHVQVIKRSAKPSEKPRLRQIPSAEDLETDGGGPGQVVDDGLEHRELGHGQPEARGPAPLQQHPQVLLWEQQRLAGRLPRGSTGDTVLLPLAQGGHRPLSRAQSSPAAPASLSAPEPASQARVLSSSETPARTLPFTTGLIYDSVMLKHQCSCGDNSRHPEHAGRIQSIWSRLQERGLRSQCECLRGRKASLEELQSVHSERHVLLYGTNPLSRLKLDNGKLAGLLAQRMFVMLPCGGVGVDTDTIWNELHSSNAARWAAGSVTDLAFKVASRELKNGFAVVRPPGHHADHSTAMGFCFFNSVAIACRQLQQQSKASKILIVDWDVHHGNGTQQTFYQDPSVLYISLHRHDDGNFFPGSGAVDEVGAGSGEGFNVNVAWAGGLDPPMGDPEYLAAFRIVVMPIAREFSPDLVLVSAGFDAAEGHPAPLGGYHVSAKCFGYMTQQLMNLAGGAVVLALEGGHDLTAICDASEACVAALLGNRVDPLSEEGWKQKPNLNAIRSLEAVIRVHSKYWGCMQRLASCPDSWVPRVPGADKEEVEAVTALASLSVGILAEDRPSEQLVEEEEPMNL
Nature of the data set: Inhibition of recombinant full length human HDAC7 expressed in SF9 baculovirus using FAM- labelled acetylated peptide as substrate measured by Electrophoretic mobility shift assay.

The nature of data set [7]: Glutathione reactivity at pH 7.4 assessed as compound remaining measured after 30 mins by LC-MS/MS method. The data set is classed as physicochemical. As to conditions: glutathione solution, read-out: Stabilty.
The subject of data set [8] is MV4-11. The experiment in a line: Induction of apoptosis in human MV4-11 cells assessed as early apoptotic cells at 4 microM measured after 18 hrs by Annexin V/Propidium iodide stain based Flow cytometry assay (reference value: 1.7%). It counts as functional.

Active and inactive are the calls of the source. The rule behind the calls is not given here.

With `O=C(NO)c1ccc(CNC(=O)c2c(F)c(F)c(F)c(F)c2F)cc1`, the viability at 4 µM with MV4-11 [1] was found to be 17.9%. Moreover, the Activity was determined as 1.69% with MV4-11 [2], 5.13% in the data set on MV4-11 [4], 7.73% in the data set on MV4-11 [6] and 18% in the data set with MV4-11 [8]. Besides, the Papp A→B at 2 h in data set [3] came out at 1.33 ×10⁻⁶ cm/s. Also, the inhibition result in data set [5] was “Active”. The IC50 at Histone deacetylase 7 is > 1000 nM. Besides, the remaining at 0.5 h in data set [7] was found to be 96.4%.
